Laboratory results published in ChEMBL document CHEMBL1154754, “Janus kinase 2 inhibitors. Synthesis and characterization of a novel polycyclic azaindole” (J Med Chem, 2009).
Calls of active or inactive are those of the source. The calls are words filed in the database; no cut-off is given here.

How the values were obtained:
[1] = target: Tyrosine-protein kinase JAK2 (Homo sapiens, UniProt O60674); assay: Inhibition of recombinant JAK2
[2] = Cmax in CB17 mouse at 9 mg/kg, iv by LC/MS/MS method; format: ADME, organism-based; set-up: dose 9 mg/kg, route intravenous; details: in vivo
In short: (§1)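 Male Charles River Sprague-Dawley rats and Fox Chase SCID (CB-17) mice, dosed iv or po. Plasma drug concentrations measured by a specific LC/MS/MS method. Pharmacokinetic parameters are reported as mean values.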

[3] = Clearance in CB17 mouse at 9 mg/kg, iv by LC/MS/MS method; format: ADME, organism-based; set-up: dose 9 mg/kg, route intravenous; details: in vivo; in short: as §1
[4] = target: ALK tyrosine kinase receptor (Homo sapiens, UniProt Q9UM73); assay: Inhibition of ALK
[5] = AUC (0 to infinity) in Sprague-Dawley rat at 1.8 mg/kg, iv by LC/MS/MS method; format: ADME, organism-based; set-up: time infinity, dose 1.8 mg/kg, route intravenous; details: plasma; in short: as §1
[6] = AUC (0 to infinity) in Sprague-Dawley rat at 10 mg/kg, po by LC/MS/MS method; format: ADME, organism-based; set-up: time infinity, dose 10 mg/kg, route oral; details: plasma; in short: as §1
[7] = Half life in Sprague-Dawley rat at 10 mg/kg, po by LC/MS/MS method; format: ADME, organism-based; set-up: dose 10 mg/kg, route oral; details: in vivo; in short: as §1
[8] = target: Mast/stem cell growth factor receptor Kit (Homo sapiens, UniProt P10721); assay: Inhibition of cKit
[9] = Cmax in CB17 mouse at 10 mg/kg, po by LC/MS/MS method; format: ADME, organism-based; set-up: dose 10 mg/kg, route oral; details: in vivo; in short: as §1
[10] = Half life in CB17 mouse at 9 mg/kg, iv by LC/MS/MS method; format: ADME, organism-based; set-up: dose 9 mg/kg, route intravenous; details: in vivo; in short: as §1
[11] = Oral bioavailability life in CB17 mouse at 10 mg/kg by LC/MS/MS method; format: ADME, organism-based; details: in vivo; in short: as §1
[12] = Volume of distribution at steady state in CB17 mouse at 9 mg/kg, iv by LC/MS/MS method; format: ADME, organism-based; set-up: dose 9 mg/kg, route intravenous; details: in vivo, read-out: Vdss; in short: as §1
[13] = Volume of distribution at steady state in Sprague-Dawley rat at 1.8 mg/kg, iv by LC/MS/MS method; format: ADME, organism-based; set-up: dose 1.8 mg/kg, route intravenous; details: in vivo, read-out: Vdss; in short: as §1
[14] = target: T1, Mitogen-activated protein kinase kinase kinase kinase 2 (Homo sapiens, UniProt Q12851); assay: Inhibition of GCK
T1 sequence (Q12851 whole entry): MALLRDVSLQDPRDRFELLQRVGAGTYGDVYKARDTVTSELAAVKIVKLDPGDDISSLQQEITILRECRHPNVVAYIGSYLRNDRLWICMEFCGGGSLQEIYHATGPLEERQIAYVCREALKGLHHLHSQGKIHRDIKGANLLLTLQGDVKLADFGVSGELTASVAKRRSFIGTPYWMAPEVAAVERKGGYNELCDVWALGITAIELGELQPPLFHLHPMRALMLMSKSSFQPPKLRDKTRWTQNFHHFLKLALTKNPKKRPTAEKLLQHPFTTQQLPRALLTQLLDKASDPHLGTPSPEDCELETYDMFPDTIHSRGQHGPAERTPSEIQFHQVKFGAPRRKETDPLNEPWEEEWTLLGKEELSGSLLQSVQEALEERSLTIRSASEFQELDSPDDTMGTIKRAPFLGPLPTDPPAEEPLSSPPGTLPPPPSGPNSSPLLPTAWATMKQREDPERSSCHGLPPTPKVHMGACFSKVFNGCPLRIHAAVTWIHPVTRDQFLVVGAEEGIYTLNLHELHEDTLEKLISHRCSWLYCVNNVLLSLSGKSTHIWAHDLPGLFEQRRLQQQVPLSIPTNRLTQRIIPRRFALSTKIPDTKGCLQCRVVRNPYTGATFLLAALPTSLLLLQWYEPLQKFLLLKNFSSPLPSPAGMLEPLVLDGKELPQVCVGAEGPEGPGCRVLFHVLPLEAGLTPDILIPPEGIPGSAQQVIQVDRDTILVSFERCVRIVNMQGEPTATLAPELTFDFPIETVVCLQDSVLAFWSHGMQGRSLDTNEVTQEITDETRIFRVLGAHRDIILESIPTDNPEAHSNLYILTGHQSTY

Mus musculus = assay: Improvement in survival of BALB/c mouse xenografted with JAK2 V617F mutant harboring mouse Ba/F3 cells assessed as survival days at 15 mg/kg, po bid for 32 days; format: functional, BaF3
In short: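 BALB/c mice (n = 12/group) received one million mJAK2-Ba/F3 cells (murine Ba/F3 carrying mutant V617F JAK2) intravenously. Treatment started 1 week after implantation. Dosing was 15 mg/kg by oral gavage twice daily as a suspension in 5% methylcellulose, with a vehicle-only control group. Dosing continued until day 32 or moribundity. Survival was shown as Kaplan-Meier plots, and unrelated cage deaths were censored.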

[15] = Cmax in Sprague-Dawley rat at 1.8 mg/kg, iv by LC/MS/MS method; format: ADME, organism-based; set-up: dose 1.8 mg/kg, route intravenous; details: in vivo; in short: as §1
[16] = Oral bioavailability in Sprague-Dawley rat at 10 mg/kg by LC/MS/MS method; format: ADME, organism-based; details: in vivo; in short: as §1
[17] = AUC (0 to infinity) in CB17 mouse at 9 mg/kg, iv by LC/MS/MS method; format: ADME, organism-based; set-up: time infinity, dose 9 mg/kg, route intravenous; details: plasma; in short: as §1
[18] = Cmax in Sprague-Dawley rat at 10 mg/kg, po by LC/MS/MS method; format: ADME, organism-based; set-up: dose 10 mg/kg, route oral; details: in vivo; in short: as §1
[19] = Half life in CB17 mouse at 10 mg/kg, po by LC/MS/MS method; format: ADME, organism-based; set-up: dose 10 mg/kg, route oral; details: in vivo; in short: as §1
[20] = Clearance in Sprague-Dawley rat at 1.8 mg/kg, iv by LC/MS/MS method; format: ADME, organism-based; set-up: dose 1.8 mg/kg, route intravenous; details: in vivo; in short: as §1
[21] = Tmax in CB17 mouse at 10 mg/kg, po by LC/MS/MS method; format: ADME, organism-based; set-up: dose 10 mg/kg, route oral; details: in vivo; in short: as §1
[22] = AUC (0 to infinity) in CB17 mouse at 10 mg/kg, po by LC/MS/MS method; format: ADME, organism-based; set-up: time infinity, dose 10 mg/kg, route oral; details: plasma; in short: as §1
[23] = Tmax in Sprague-Dawley rat at 10 mg/kg, po by LC/MS/MS method; format: ADME, organism-based; set-up: dose 10 mg/kg, route oral; details: in vivo; in short: as §1
[24] = Half life in Sprague-Dawley rat at 1.8 mg/kg, iv by LC/MS/MS method; format: ADME, organism-based; set-up: dose 1.8 mg/kg, route intravenous; details: in vivo; in short: as §1
[25] = target: T2, Tyrosine-protein kinase JAK3 (Homo sapiens, UniProt P52333); assay: Inhibition of recombinant JAK3
T2 sequence (P52333 whole entry): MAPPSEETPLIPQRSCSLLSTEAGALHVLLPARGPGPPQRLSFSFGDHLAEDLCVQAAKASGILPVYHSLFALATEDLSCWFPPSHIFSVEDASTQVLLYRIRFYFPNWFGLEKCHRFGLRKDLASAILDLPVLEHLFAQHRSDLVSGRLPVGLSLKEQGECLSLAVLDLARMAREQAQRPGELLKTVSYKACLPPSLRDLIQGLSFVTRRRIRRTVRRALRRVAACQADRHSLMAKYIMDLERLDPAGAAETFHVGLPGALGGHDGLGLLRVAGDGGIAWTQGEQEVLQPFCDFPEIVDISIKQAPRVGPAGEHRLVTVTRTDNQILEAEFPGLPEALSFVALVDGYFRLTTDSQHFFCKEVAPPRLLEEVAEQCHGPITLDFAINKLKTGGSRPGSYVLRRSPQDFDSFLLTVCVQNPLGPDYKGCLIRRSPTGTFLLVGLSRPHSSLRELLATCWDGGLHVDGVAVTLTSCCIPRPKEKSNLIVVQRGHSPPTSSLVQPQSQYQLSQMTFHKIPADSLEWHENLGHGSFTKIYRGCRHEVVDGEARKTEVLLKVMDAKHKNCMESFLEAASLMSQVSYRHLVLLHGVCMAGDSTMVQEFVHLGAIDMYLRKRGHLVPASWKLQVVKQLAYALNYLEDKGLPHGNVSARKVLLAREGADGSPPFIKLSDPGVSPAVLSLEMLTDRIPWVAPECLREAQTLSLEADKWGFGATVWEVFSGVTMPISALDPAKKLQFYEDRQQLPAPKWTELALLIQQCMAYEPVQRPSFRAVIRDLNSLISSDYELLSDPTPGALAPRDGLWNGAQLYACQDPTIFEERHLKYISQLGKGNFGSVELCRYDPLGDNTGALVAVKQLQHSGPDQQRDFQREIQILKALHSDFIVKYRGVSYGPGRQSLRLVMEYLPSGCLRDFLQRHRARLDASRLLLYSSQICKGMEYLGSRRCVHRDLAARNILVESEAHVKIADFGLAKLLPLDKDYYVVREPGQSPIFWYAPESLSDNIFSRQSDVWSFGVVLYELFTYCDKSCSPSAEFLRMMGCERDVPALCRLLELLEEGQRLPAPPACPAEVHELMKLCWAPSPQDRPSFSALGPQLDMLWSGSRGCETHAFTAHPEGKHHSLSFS

[26] = target: T2, Tyrosine-protein kinase JAK3; assay: Inhibition of JAK3 in […] assessed as inhibition of IL2-induced STAT5 phosphorylation by flow cytometry; format: cell-based
BaF3 = assay: Antitumor activity against JAK2 V617F mutant harboring mouse sBA/F3 cells xenografted in BALB/c mouse assessed as reduced splenomegaly at 15 mg/kg, po bid for 32 days; format: functional, organism-based; set-up: dose 15 mg/kg
In short: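 Leukemia induced in BALB/c mice (n = 12/group) by iv injection of 1 million mJAK2(V617F)-Ba/F3 cells. Dosing began 1 week after implantation: 15 mg/kg oral gavage b.i.d. as a suspension in 5% methylcellulose, or vehicle alone, until day 32 or moribundity. Spleens were harvested and weighed after sacrifice on day 32.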

Tyrosine-protein kinase JAK2, sequence (O60674 whole entry): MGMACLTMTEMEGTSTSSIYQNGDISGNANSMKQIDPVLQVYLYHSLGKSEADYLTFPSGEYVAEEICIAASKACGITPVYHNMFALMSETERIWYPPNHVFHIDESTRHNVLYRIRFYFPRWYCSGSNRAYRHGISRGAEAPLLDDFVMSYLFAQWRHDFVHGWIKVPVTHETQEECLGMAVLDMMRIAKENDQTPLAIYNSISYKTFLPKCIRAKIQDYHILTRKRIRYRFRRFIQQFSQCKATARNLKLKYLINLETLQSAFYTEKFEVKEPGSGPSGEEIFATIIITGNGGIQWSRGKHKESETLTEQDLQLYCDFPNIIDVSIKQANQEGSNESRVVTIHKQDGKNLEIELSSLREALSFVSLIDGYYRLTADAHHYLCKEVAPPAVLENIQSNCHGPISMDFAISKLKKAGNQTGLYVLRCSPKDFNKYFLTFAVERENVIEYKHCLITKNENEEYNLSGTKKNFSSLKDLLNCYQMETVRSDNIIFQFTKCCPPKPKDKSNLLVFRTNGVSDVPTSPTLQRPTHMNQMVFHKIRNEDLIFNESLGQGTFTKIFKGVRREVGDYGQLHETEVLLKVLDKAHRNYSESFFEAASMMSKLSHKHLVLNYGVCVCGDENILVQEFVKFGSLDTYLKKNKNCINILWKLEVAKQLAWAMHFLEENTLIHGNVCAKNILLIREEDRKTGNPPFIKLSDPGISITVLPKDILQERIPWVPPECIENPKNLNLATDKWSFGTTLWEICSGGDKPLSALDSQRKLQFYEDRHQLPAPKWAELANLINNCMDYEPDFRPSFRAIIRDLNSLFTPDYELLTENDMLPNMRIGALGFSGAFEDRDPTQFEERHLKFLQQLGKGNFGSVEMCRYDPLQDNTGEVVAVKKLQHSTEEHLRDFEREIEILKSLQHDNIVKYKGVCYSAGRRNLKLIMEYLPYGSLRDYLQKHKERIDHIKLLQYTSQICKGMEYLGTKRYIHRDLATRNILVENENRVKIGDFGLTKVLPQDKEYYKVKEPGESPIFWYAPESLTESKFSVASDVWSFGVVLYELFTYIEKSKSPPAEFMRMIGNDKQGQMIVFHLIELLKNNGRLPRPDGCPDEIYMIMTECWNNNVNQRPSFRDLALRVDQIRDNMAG
Mast/stem cell growth factor receptor Kit, sequence (P10721 whole entry): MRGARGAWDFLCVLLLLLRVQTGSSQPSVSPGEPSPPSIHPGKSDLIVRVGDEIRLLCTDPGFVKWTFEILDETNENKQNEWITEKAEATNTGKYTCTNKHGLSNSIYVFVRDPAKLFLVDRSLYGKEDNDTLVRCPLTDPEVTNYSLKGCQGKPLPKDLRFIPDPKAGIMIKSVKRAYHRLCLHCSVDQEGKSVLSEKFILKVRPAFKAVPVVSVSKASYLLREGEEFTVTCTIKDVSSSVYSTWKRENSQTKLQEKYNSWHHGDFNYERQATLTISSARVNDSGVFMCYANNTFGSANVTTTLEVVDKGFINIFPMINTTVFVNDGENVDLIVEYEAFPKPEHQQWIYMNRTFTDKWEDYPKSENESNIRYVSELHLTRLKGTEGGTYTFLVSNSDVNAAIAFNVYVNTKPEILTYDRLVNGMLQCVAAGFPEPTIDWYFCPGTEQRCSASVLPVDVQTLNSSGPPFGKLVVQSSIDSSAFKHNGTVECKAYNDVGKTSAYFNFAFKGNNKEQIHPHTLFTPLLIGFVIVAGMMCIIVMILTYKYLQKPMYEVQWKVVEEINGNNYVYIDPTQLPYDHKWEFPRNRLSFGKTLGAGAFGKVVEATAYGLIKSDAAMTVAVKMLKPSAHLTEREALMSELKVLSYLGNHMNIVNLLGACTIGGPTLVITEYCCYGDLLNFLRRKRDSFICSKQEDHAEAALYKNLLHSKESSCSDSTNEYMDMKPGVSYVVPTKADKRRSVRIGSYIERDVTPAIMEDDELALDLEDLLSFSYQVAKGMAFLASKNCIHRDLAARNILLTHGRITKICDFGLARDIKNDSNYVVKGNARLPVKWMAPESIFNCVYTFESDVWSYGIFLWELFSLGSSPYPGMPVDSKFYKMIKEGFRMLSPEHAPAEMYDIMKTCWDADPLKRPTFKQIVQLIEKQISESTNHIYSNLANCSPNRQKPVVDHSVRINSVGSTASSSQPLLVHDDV
ALK tyrosine kinase receptor, sequence (Q9UM73 whole entry): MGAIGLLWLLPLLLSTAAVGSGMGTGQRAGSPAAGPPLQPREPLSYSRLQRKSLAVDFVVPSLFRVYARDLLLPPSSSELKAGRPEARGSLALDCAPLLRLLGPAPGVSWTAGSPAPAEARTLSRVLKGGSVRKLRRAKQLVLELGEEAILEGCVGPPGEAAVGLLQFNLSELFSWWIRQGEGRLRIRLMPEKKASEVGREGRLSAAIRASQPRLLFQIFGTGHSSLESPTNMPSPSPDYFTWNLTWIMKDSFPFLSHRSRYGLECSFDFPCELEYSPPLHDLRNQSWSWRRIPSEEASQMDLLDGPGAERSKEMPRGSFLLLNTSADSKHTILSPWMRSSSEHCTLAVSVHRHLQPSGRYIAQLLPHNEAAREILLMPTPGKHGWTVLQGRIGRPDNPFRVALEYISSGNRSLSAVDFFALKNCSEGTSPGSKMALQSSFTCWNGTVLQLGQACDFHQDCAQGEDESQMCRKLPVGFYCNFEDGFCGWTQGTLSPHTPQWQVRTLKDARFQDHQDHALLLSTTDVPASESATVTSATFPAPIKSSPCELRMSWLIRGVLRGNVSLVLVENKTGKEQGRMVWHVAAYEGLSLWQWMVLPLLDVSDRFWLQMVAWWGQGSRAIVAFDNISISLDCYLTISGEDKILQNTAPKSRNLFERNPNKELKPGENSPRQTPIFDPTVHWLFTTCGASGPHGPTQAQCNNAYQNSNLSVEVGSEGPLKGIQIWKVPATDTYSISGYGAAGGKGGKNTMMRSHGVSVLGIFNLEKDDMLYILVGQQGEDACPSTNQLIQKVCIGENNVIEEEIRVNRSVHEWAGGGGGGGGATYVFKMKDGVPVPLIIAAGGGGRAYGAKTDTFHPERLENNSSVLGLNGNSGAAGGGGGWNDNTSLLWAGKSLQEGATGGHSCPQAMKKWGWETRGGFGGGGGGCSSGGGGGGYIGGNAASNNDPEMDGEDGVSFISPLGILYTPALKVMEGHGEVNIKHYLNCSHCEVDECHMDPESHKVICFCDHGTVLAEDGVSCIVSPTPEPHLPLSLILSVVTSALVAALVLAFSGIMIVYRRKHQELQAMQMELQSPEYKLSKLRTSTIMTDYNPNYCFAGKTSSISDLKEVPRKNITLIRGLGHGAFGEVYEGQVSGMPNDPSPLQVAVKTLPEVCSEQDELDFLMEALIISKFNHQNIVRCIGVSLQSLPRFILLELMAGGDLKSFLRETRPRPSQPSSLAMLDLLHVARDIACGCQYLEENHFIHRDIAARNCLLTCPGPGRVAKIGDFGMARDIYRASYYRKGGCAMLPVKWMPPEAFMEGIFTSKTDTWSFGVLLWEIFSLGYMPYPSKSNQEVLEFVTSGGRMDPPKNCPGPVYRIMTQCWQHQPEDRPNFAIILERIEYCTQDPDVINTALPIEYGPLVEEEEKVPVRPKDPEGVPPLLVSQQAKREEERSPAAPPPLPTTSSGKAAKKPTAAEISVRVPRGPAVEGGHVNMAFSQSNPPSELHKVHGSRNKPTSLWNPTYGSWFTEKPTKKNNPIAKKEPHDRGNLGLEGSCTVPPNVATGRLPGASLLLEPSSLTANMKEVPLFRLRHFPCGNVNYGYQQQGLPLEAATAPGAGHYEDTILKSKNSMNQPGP

Question: With `c1ccc(-c2ncnc3[nH]ccc23)cc1` as the compound, how does the Ki [1] read?
Answer: Its Ki is 480 nM.

Question: Which Cmax [2] does the source give for `O=C1Nc2ccccc2-c2ccnc3[nH]cc(c23)C1c1ccc(O)cc1` (stereo not given) [listing 1 of 2 here] here?
Answer: Its Cmax is 7300 ng/mL.

Question: And the clearance [3]?
Answer: Its clearance is 12.1 mL/min/kg.

Question: And the Ki [4]?
Answer: Its Ki is 17 nM.

Question: And the AUC(0-inf) [5]?
Answer: The AUC(0-inf) was 1260 ng·h/mL.

Question: And the AUC(0-inf) [6]?
Answer: Its AUC(0-inf) is 7700 ng·h/mL.

Question: What about the half-life [7] of the same compound?
Answer: The half-life was 216 min.

Question: And the Ki [8]?
Answer: The Ki was 190 nM.

Question: What about the Cmax [9] of the same compound?
Answer: The Cmax was 1000 ng/mL.

Question: And the half-life [10]?
Answer: The half-life was 162 min.

Question: What about the bioavailability [11] of the same compound?
Answer: The bioavailability was 66.1%.

Question: And the Vd [12]?
Answer: The Vd was 2.3 L/kg.

Question: What about the Vd [13] of the same compound?
Answer: Its Vd is 5.7 L/kg.

Question: And the IC50 [14]?
Answer: The IC50 was 340 nM.

Question: What about the Survival (Mus musculus) of the same compound?
Answer: Its Survival is 32 days.

Question: And the Cmax [15]?
Answer: Its Cmax is 700 ng/mL.

Question: What about the bioavailability [16] of the same compound?
Answer: The bioavailability was 100%.

Question: What about the AUC(0-inf) [17] of the same compound?
Answer: Its AUC(0-inf) is 12500 ng·h/mL.

Question: And the Cmax [18]?
Answer: Its Cmax is 1080 ng/mL.

Question: And the half-life [19]?
Answer: The half-life was 192 min.

Question: And the clearance [20]?
Answer: The clearance was 23.8 mL/min/kg.

Question: What about the Tmax [21] of the same compound?
Answer: The Tmax was 2 h.

Question: What about the AUC(0-inf) [22] of the same compound?
Answer: Its AUC(0-inf) is 8300 ng·h/mL.

Question: And the Tmax [23]?
Answer: Its Tmax is 3 h.

Question: What about the half-life [24] of the same compound?
Answer: The half-life was 204 min.

Question: What does the source list for `O=C1Nc2ccccc2-c2ccnc3[nH]cc(c23)C1c1ccc(O)cc1` (single isomer, unassigned; atropisomer 1)?
Answer: Ki [25]: 5.5 nM; IC50 [26]: 1530 nM

Question: With `Clc1cnc2[nH]cc(-c3ccccc3)c2c1` as the compound, how does the Ki [1] read?
Answer: The Ki was 260 nM.

Question: With `O=C1Nc2ccccc2-c2ccnc3[nH]cc(c23)C1c1ccc(O)cc1` (stereo not given) [listing 2 of 2 here] as the compound, how does the Activity (BaF3) read?
Answer: The Activity was “Active”.

Question: With `O=C1Nc2ccccc2-c2ccnc3[nH]cc(c23)C1c1ccc(O)cc1` (single isomer, unassigned; atropisomer 2) as the compound, how does the Ki [25] read?
Answer: Its Ki is 6 nM.
